The values below come from ChEMBL document CHEMBL3992522, “Antileishmanial Activity of Pyrazolopyridine Derivatives and Their Potential as an Adjunct Therapy with Miltefosine” (J Med Chem, 2017).

Usually CC50 stands for the concentration at which the toxic effect on the cells reaches its halfway point. For orientation: inhibition in vivo means the change of the read-out against control, counted positive when it falls. As usually defined, the IC50 is the concentration that gives 50% inhibition.

For series [1], the system named is Leishmania donovani. The series can be described thus: Antileishmanial activity against Leishmania donovani MHOM/IN/80/DD8 amastigote forms harboring luciferase gene infected in mouse J774 cells at 50 uM after 72 hrs by Steady-Glo reagent based luminescence assay relative to control. Format: functional. To be noted: MHOM/IN/80/DD8, J774, 72 h, read-out: GI. In a few lines: (§1)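 Stationary-phase luciferase-expressing Dd8 promastigotes infected into J774 macrophages (4×10^4/mL seeded, 24 h, 37 °C, 5% CO2) at 1:8 macrophage:parasite for 24 h. Non-internalised parasites washed off. Compounds added at 50 and 25 µM in RPMI/10% FBS for 72 h. Lysis with Steady-Glo luciferin reagent plus PBS, luminescence read. Inhibition relative to untreated infected controls.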

The nature of series [2]: Cytotoxicity against mouse J774 cells assessed as reduction in cell viability after 72 hrs by MTT assay. Format: cell-based. In a few lines:
(§2)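 Vero and J774 cells seeded at 1×10^5 per well for 24 h, then exposed 72 h to seven two-fold dilutions from 500 to 7.81 μM. MTT solution (5 mg/mL stock) added for 2 h at 37 °C, formazan dissolved in DMSO and read at 540 nm. CC50 derived by the Huber and Koella method.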
Background: Tetrazolium dyes change colour on reduction, which living cells bring about.

Series [3] has as its system Mus musculus. The series can be described thus: Decrease in IL-10 level in Balb/c mouse splenocytes infected with Leishmania donovani amastigote forms at 25 mg/kg, po administered for 5 consecutive days measured on day 4 post last treatment by sandwich ELISA relative to control. Format: functional. The conditions noted are these: 96 h. A general note: An ELISA detects its analyte on a solid surface through an enzyme-linked reagent.

The subject of series [4] is Leishmania donovani. The series is described as follows: Antileishmanial activity against Leishmania donovani MHOM/IN/80/DD8 amastigote forms harboring luciferase gene infected in mouse J774 cells after 72 hrs by Steady-Glo reagent based luminescence assay. The conditions noted are these: MHOM/IN/80/DD8, J774, 72 h. Format: functional, cell-based.
Series [5] can be described thus: Selectivity index, ratio of CC50 for mouse J774 cells to IC50 for Leishmania donovani MHOM/IN/80/DD8 amastigote forms infected in mouse J774 cells. The conditions noted are these: read-out: Ratio CC50/IC50. Format: toxicity, cell-based. In a few lines: (§3)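 CC50: Vero or J774 cells (1×10^5/well) exposed 72 h to seven two-fold dilutions, 500–7.81 μM; MTT 2 h at 37 °C, formazan in DMSO read at 540 nm. IC50: luciferase-expressing Dd8 amastigotes in J774 macrophages (1:8), 72 h, luminescence, four-parameter Hill fit. SI = CC50/IC50, IC50 mean of three experiments.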

The subject of series [6] is Leishmania donovani. The series can be described thus: Antileishmanial activity against Leishmania donovani amastigote forms infected in Balb/c mouse assessed as inhibition of parasitic burden in spleen at 5 mg/kg, po administered for 5 consecutive days measured on day 7 post last treatment by Giemsa staining based assay relative to control. The conditions noted are these: 168 h. Format: functional.

Series [7] has as its system Leishmania donovani. The series can be described thus: Antileishmanial activity against Leishmania donovani MHOM/IN/80/DD8 promastigote forms harboring luciferase gene at 25 uM after 72 hrs by Steady-Glo reagent based luminescence assay relative to control. To be noted: MHOM/IN/80/DD8, 72 h, read-out: GI. Format: functional. In a few lines: (§4)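 Exponential-phase Dd8-Luc promastigotes at 1×10^6/mL in M199 with 10% FBS, 24 °C, given 50 and 25 µM for 72 h. Vehicle 0.1% DMSO. Steady-Glo added 1:1, luminescence (RLU) read. IC50 from four-parameter Hill regression, derived only where inhibition exceeded 90%. Means of at least three independent experiments.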

Series [8] concerns Leishmania donovani. The series can be described thus: Antileishmanial activity against Leishmania donovani MHOM/IN/80/DD8 amastigote forms harboring luciferase gene infected in mouse J774 cells at 25 uM after 72 hrs by Steady-Glo reagent based luminescence assay relative to control. The class given is functional. To be noted: MHOM/IN/80/DD8, J774, 72 h, read-out: GI. The procedure, abridged: as §1

Series [9] has as its system Leishmania donovani. The series is described as follows: Antileishmanial activity against Leishmania donovani MHOM/IN/80/DD8 promastigote forms harboring luciferase gene at 50 uM after 72 hrs by Steady-Glo reagent based luminescence assay relative to control. To be noted: MHOM/IN/80/DD8, 72 h, read-out: GI. Format: functional. The procedure, abridged: as §4
For series [10], the system named is Mus musculus. The series is described as follows: Decrease in TGFbeta level in Balb/c mouse splenocytes infected with Leishmania donovani amastigote forms at 25 mg/kg, po administered for 5 consecutive days measured on day 4 post last treatment by sandwich ELISA relative to control. The class given is functional. The conditions noted are these: 96 h.
Series [11] has as its system Mus musculus. The series can be described thus: Increase in IFNgamma level in Balb/c mouse splenocytes infected with Leishmania donovani amastigote forms at 25 mg/kg, po administered for 5 consecutive days measured on day 4 post last treatment by sandwich ELISA relative to control. The class given is functional.
For series [12], the system named is Leishmania donovani. The series can be described thus: Antileishmanial activity against Leishmania donovani amastigote forms infected in Balb/c mouse assessed as inhibition of parasitic burden in liver at 5 mg/kg, po administered for 5 consecutive days measured on day 7 post last treatment by Giemsa staining based assay relative to control. The conditions noted are these: 168 h. The class given is functional.

Series [13] relates to Mus musculus. The series is described as follows: Increase in TNFalpha level in Balb/c mouse splenocytes infected with Leishmania donovani amastigote forms at 25 mg/kg, po administered for 5 consecutive days measured on day 7 post last treatment by sandwich ELISA relative to control. The class given is functional.
The test system of series [14] is Mus musculus. The series is described as follows: Increase in iNOS-mediated NO generation in Balb/c mouse splenocytes infected with Leishmania donovani amastigote forms at 5 mg/kg, po for 5 consecutive days measured on day 4 and 7 post last treatment followed by soluble Leishmania donovani promastigote antigen-stimulation for 72 hrs by Griess assay relative to control. Format: functional. In a few lines: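 Splenocytes from treated infected BALB/c mice (5-day regimen, i.p. test compound, oral miltefosine; n = 5) isolated day 4 and day 7 post-treatment. Cultured in phenol red-free RPMI 1640 with 5 μg/mL SLA for 72 h at 37 °C, 5% CO2. Supernatant nitrite measured by Griess assay at 540 nm against a sodium nitrite standard curve.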
(Griess reagent forms a coloured azo dye with nitrite.)

For series [15], the system named is Mus musculus. The series is described as follows: Decrease in IL-10 level in Balb/c mouse splenocytes infected with Leishmania donovani amastigote forms at 25 mg/kg, po administered for 5 consecutive days measured on day 7 post last treatment by sandwich ELISA relative to control. Format: functional. To be noted: 168 h.
In series [16] the test system is Mus musculus. The series is described as follows: Increase in IL-12 level in Balb/c mouse splenocytes infected with Leishmania donovani amastigote forms at 25 mg/kg, po administered for 5 consecutive days measured on day 4 post last treatment by sandwich ELISA relative to control. The class given is functional.
Series [17] concerns Mus musculus. The series can be described thus: Increase in IL-12 level in Balb/c mouse splenocytes infected with Leishmania donovani amastigote forms at 25 mg/kg, po administered for 5 consecutive days measured on day 7 post last treatment by sandwich ELISA relative to control. The class given is functional.
Series [18] deals with Mus musculus. The series is described as follows: Increase in IFNgamma level in Balb/c mouse splenocytes infected with Leishmania donovani amastigote forms at 25 mg/kg, po administered for 5 consecutive days measured on day 7 post last treatment by sandwich ELISA relative to control. Format: functional.
A short description of series [19]: Selectivity index, ratio of CC50 for African green monkey Vero cells to IC50 for Leishmania donovani MHOM/IN/80/DD8 amastigote forms infected in mouse J774 cells. The conditions noted are these: read-out: Ratio CC50/IC50. The class given is toxicity, cell-based. In a few lines:
as §3

The subject of series [20] is Mus musculus. The series is described as follows: Decrease in TGFbeta level in Balb/c mouse splenocytes infected with Leishmania donovani amastigote forms at 25 mg/kg, po administered for 5 consecutive days measured on day 7 post last treatment by sandwich ELISA relative to control. Format: functional. To be noted: 168 h.
Series [21] can be described thus: Cytotoxicity against African green monkey Vero cells assessed as reduction in cell viability after 72 hrs by MTT assay. Format: cell-based. The conditions noted are these: chlorocebus sabaeus. In a few lines:
as §2

Series [22] has as its system Mus musculus. The series can be described thus: Increase in TNFalpha level in Balb/c mouse splenocytes infected with Leishmania donovani amastigote forms at 25 mg/kg, po administered for 5 consecutive days measured on day 4 post last treatment by sandwich ELISA relative to control. Format: functional.
The subject of series [23] is Mus musculus. The series can be described thus: Increase in iNOS-mediated NO generation in Balb/c mouse splenocytes infected with Leishmania donovani amastigote forms at 25 mg/kg, po for 5 consecutive days measured on day 4 post last treatment followed by soluble Leishmania donovani promastigote antigen-stimulation for 72 hrs by Griess assay relative to control. Format: functional.

Turning to `CCCCCCCCCCCCCCCCOP(=O)([O-])OCC[N+](C)(C)C` [MILTEFOSINE], the inhibition of growth at 50 µM with Leishmania donovani [1] and with Leishmania donovani [9] was 100% throughout. Moreover, the CC50 at 72 h in series [2] is 55.7 µM; in series [21] it was 50.8 µM. Moreover, the inhibition in vivo at 25 mg/kg with Mus musculus [3] turned out to be 88.7%; in the series with Mus musculus [10], 87.5%; with Mus musculus [15] it was 92.9%; with Mus musculus [20], 94.6%. Half-maximal inhibition in the series with Leishmania donovani [4] (IC50) required 9.46 µM. The selectivity ratio stood at 5.8 in series [5] and 5.3 in [19]. The values for the inhibition in vivo at 5 mg/kg in the series on Leishmania donovani [6] and in the series with Leishmania donovani [12] were > 61% and > 75%, respectively. Also, the figures for the inhibition of growth at 25 µM in the series on Leishmania donovani [7] and with Leishmania donovani [8] were 100% and 99.8%, respectively. Moreover, the “fold change (FC)” value in the series with Mus musculus [11] was found to be 9.1; in the series on Mus musculus [13], 5.3; in the series on Mus musculus [14] it was 4.3; with Mus musculus [16] it was 12.9; with Mus musculus [17], 9.5; in the series with Mus musculus [18], 8.1. The “fold change (FC)” value is 6.5 in the series with Mus musculus [22] and 7.4 in the series with Mus musculus [23].
